MIC and IC50 data for 5 molecules are collected here from ChEMBL document CHEMBL1132294, “Derivatives of the new ring system indolo[1,2-c]benzo[1,2,3]triazine with potent antitumor and antimicrobial activity” (J Med Chem, 1999).

A word on the MIC: it is the smallest concentration in the dilution series that meets the test's criterion for growth inhibition. Low readings indicate greater potency, high ones weaker potency. As usually defined, the IC50 is the concentration at which inhibition is half-maximal.

Structures are written as SMILES. In brackets after ≈: the same amount, converted by molar mass.

Assay [1] concerns Candida tropicalis. In words: Antimycotic activity against Candida paratropicalis was evaluated. MIC was defined as compound concentration at which no macroscopic signs of fungal growth were detected. It is filed as functional. Put shortly: (§1)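 Yeast inocula from 30 h Sabouraud dextrose broth cultures at 37 °C, diluted to 5×10³ cells/mL. Dermatophyte inocula from 5-day cultures, homogenized and diluted to 0.05 OD₅₉₀/mL. Inocula added to medium with serial dilutions, incubated at 37 °C, read visually at 2 days (yeast) or 3 days (dermatophytes). Mean of at least three experiments.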

In assay [2] the test system is Mycobacterium tuberculosis. The experiment in a line: Antibacterial activity was evaluated against Mycobacterium tuberculosis (ATCC). The assay is classed as functional. Put shortly:
(§2)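 Broth microdilution in Middlebrook 7H9 with 0.5% glycerol and 10% OADC, containing serial concentrations of compound (diluted in medium from a DMSO solution). Plates were incubated 9 days at 37 °C, and viable bacteria were read by MTT. MIC is the mean of at least three separate experiments.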

In assay [3] the test system is Aspergillus fumigatus. The experiment in a line: Antimycotic activity against Aspergillus fumigatus was evaluated as compound minimum inhibitory concentration at which no macroscopic signs of fungal growth were detected. The assay is classed as functional.
Assay [4] has as its system Shigella. The experiment in a line: Antibacterial activity was evaluated against shigella. It is filed as functional. The method in brief: (§3)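 Recent clinical isolates grown in nutrient broth, pH 7.2, inoculum 10³ bacterial cells/tube, with serial compound dilutions. […] Mean of at least three separate experiments.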
Assay [5] concerns Mycobacterium. In words: Antibacterial activity was evaluated against MAC (Mycobacterium Avium Complex ). It is filed as functional. The method in brief: (§4)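 Mycobacterial suspension (turbidity of 1 McFarland standard, 10⁸ CFU/mL) added to Middlebrook 7H9 with 0.5% glycerol, 10% OADC and serial compound dilutions. Incubated at 37 °C, 1 day for M. smegmatis and M. fortuitum, 9 days for MAC. Viable mycobacteria counted by MTT. MIC given as mean of at least three separate experiments.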

In assay [6] the test system is Candida albicans. The experiment in a line: Antimycotic activity against Candida albicans was evaluated as minimum inhibitory concentration of compound at which no macroscopic signs of fungal growth were detected. It is filed as functional. The method in brief: as §1
In assay [7] the test system is MOLT-4. The experiment in a line: Antitumor activity was evaluated against leukemia cell line MOLT-4(human acute T lymphoblastic leukemia). It is filed as functional, cell-based. Put shortly:
(§5)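 Exponentially growing leukemia/lymphoma cells resuspended at 1×10⁵ cells/mL in RPMI with serial drug dilutions. Viability by MTT after 4 days at 37 °C. Concentration giving 50% growth inhibition versus untreated controls found by linear regression. Mean of at least three experiments.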

Assay [8] concerns Mycolicibacterium smegmatis. In words: Antibacterial activity was evaluated against Mycobacterium smegmatis. It is filed as functional. The method in brief: as §4
The test system of assay [9] is HT-29. The experiment in a line: Antitumor activity was evaluated against human colon adenocarcinoma cell line HT-29. It is filed as functional, cell-based. The method in brief:
(§6)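 Solid-tumour and KB lines: exponentially growing cells seeded at 5×10⁴ cells/mL, allowed to adhere 16 h, then serial drug dilutions added. Viability by MTT after 4 days. Growth expressed as % of untreated controls, 50% inhibitory concentration by linear regression. Untreated cells undergo at least three rounds of multiplication.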

Assay [10] relates to L1210. The experiment in a line: Antitumor activity was evaluated against leukemia cell line L1210 (mouse leukemia). It is filed as functional, cell-based. The method in brief:
as §5

The subject of assay [11] is WIL2-NS. The experiment in a line: Antitumor activity was evaluated against lymphoma cell line Wil2-NS (human splenic B lymphoblastoid cells). The assay is classed as functional, cell-based. Put shortly: as §5
Assay [12] relates to CCRF-CEM. The experiment in a line: Antitumor activity was evaluated against leukemia cell line CCRF-CEM(human acute T lymphoblastic leukemia). It is filed as functional, cell-based. Put shortly: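 Exponentially growing leukemia/lymphoma cells resuspended at 1×10⁵ cells/mL in RPMI with serial drug dilutions. Viability by MTT after 4 days at 37 °C. Mean of at least three experiments.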

Assay [13] relates to IMR-32. In words: Antitumor activity was evaluated against human neuroblastoma cell line IMR-32. It is filed as functional, cell-based. The method in brief:
as §6

Assay [14] deals with 5637. The experiment in a line: Antitumor activity was evaluated against human bladder carcinoma cell line 5637. The assay is classed as functional, cell-based. Put shortly: as §6
Assay [15] relates to Trichophyton benhamiae. In words: Antimycotic activity against Trichophyton mentagrophytes was evaluated. MIC was defined as compound concentration at which no macroscopic signs of fungal growth were detected. The assay is classed as functional, Arthroderma benhamiae. The method in brief:
as §1

Assay [16] has as its system Staphylococcus. The experiment in a line: Antibacterial activity was evaluated against staphylococcus. It is filed as functional. The method in brief:
as §3

Assay [17] deals with Mycolicibacterium fortuitum. The experiment in a line: Antibacterial activity was evaluated against Mycobacterium fortuitum. It is filed as functional. The method in brief:
as §4

Assay [18] has as its system Candida parapsilosis. The experiment in a line: Antimycotic activity against Candida parapsilosis was evaluated as compound concentration at which no macroscopic signs of fungal growth were detected. It is filed as functional. Conditions: Lodderomyces parapsilosis. The method in brief:
as §1

Assay [19] has as its system ACHN. In words: Antitumor activity was evaluated against human renal adenocarcinoma cell line ACHN. The assay is classed as functional, cell-based. The method in brief: as §6
Assay [20] has as its system Mycobacterium tuberculosis. In words: Antibacterial activity was evaluated against Mycobacterium tuberculosis (clinical isolate 1104). The assay is classed as functional. Put shortly: as §2
For assay [21], the system named is Salmonella. In words: Antibacterial activity was evaluated against salmonella. It is filed as functional. The method in brief:
as §3

For assay [22], the system named is HeLa. The experiment in a line: Antitumor activity was evaluated against human cervix carcinoma cell line HeLa. It is filed as functional, cell-based. The method in brief: as §6
Assay [23] has as its system CCRF-SB. The experiment in a line: Antitumor activity was evaluated against leukemia cell line CCRF-SB(human acute B lymphoblastic leukemia). The assay is classed as functional, cell-based. The method in brief: as §5
For assay [24], the system named is Cryptococcus neoformans. In words: Antimycotic activity against Cryptococcus neoformans was evaluated. MIC was defined as compound concentration at which no macroscopic signs of fungal growth were detected. The assay is classed as functional. Put shortly: as §1
Assay [25] deals with MT4. In words: Antitumor activity was evaluated against leukemia cell line MT-4(human CD4+ T cells expressing the TAT gene of HTLV-1). It is filed as functional, cell-based. The method in brief:
as §5

For assay [26], the system named is CHO-K1. In words: Antitumor activity was evaluated against Chinese hamster ovary carcinoma cell line CHO-K1. It is filed as functional, cell-based. Conditions: Cricetulus griseus. The method in brief:
as §6

The subject of assay [27] is Streptococcus. In words: Antibacterial activity was evaluated against streptococcus. It is filed as functional. Put shortly:
as §3

Take `COc1ccc2c(c1)c(N=O)c1c3ccccc3nnn21`: the MIC in [1] is over 200 µM; in [2], 5.3 µM (≈ 1.47 µg/mL); in assay [3], over 200 µM; in assay [4] it was over 200 µM; in assay [5] it was 2.5 µM (≈ 0.696 µg/mL); in assay [6], over 200 µM. Also, the MIC is over 5 µM in [8]; over 200 µM in assay [15]; 0.2 µM (≈ 0.0557 µg/mL) in assay [16]; over 5 µM in assay [17]; over 200 µM in [18]; 4.5 µM (≈ 1.25 µg/mL) in assay [20]. The figures for the MIC in [21], in [24] and in assay [27] were over 200 µM, over 200 µM and 0.1 µM (≈ 0.0278 µg/mL), respectively. The IC50 in [7] is 1.3 µM; in assay [9], over 50 µM; in assay [10], 13 µM; in [11] it was 3.7 µM; in assay [12] it was 7.2 µM; in assay [13] it was 2.3 µM. For the same molecule, the half-inhibitory concentration (IC50) in [14] was 6 µM; in assay [19], 14 µM; in assay [22] it was 11 µM; in assay [23], 5 µM; in assay [25], 1.1 µM; in assay [26], over 50 µM.
As for `O=Nc1c2cc([N+](=O)[O-])ccc2n2nnc3ccccc3c12`, the minimal inhibitory concentration (MIC) was 22 µM (≈ 6.45 µg/mL) in [1]; over 200 µM in assay [3]; over 200 µM in [4]; 66 µM (≈ 19.4 µg/mL) in [6]; 66 µM (≈ 19.4 µg/mL) in [15]; 0.09 µM (≈ 0.0264 µg/mL) in assay [16]. Moreover, the MIC was over 5 µM in assay [17]; 66 µM (≈ 19.4 µg/mL) in assay [18]; over 200 µM in [21]; 7.4 µM (≈ 2.17 µg/mL) in assay [24]; 0.09 µM (≈ 0.0264 µg/mL) in assay [27]. Moreover, the half-maximal inhibitory concentration (IC50) in assay [7] worked out at 6.6 µM; in [9], 18 µM; in assay [10], 9.2 µM; in assay [11], 12 µM; in [12], 8.2 µM; in [13], 12 µM. The IC50 in assay [14] was 29 µM; in assay [19], over 50 µM; in assay [22] it was 16 µM; in assay [23], 11 µM; in assay [25], 1.2 µM; in assay [26], 42 µM.
As to `O=Nc1c2ccccc2n2nnc3ccc(Cl)cc3c12`, the MIC in [1] was 150 µM (≈ 42.4 µg/mL); in [2] it was 1.8 µM (≈ 0.509 µg/mL); in assay [3], 9.4 µM (≈ 2.66 µg/mL); in [4], over 200 µM; in assay [5] it was 2.5 µM (≈ 0.707 µg/mL); in [6] it was 150 µM (≈ 42.4 µg/mL). The MIC in assay [8] is 4.2 µM (≈ 1.19 µg/mL); in assay [15], 9.4 µM (≈ 2.66 µg/mL); in [16], 0.05 µM (≈ 0.0141 µg/mL); in [17], over 5 µM; in [18], 19 µM (≈ 5.37 µg/mL); in assay [20] it was 1.6 µM (≈ 0.452 µg/mL). In addition, the MIC in assay [21] is over 200 µM; in [24], 0.8 µM (≈ 0.226 µg/mL); in assay [27], 0.1 µM (≈ 0.0283 µg/mL). Moreover, the IC50 in [7] amounted to 2 µM; in [9], 24 µM; in assay [10], 7.4 µM; in assay [11], 2.7 µM; in assay [12], 5 µM; in assay [13] it was 2.3 µM. Further, the IC50 in assay [14] was found to be 2.1 µM; in [19], 11 µM; in assay [22], 5.4 µM; in assay [23], 7 µM; in [25], 1.7 µM; in [26], 31 µM.
Turning to `Clc1ccc(COC(Cn2ccnc2)c2ccc(Cl)cc2Cl)c(Cl)c1` (stereo unspecified) [MICONAZOLE], the MIC was 0.9 µM (≈ 0.375 µg/mL) in assay [1]; 7.5 µM (≈ 3.12 µg/mL) in assay [6]; 0.9 µM (≈ 0.375 µg/mL) in assay [15]; 7.5 µM (≈ 3.12 µg/mL) in assay [18]; 0.9 µM (≈ 0.375 µg/mL) in [24].
In the case of `CN[C@@H]1[C@H](O[C@H]2[C@H](O[C@H]3[C@H](O)[C@@H](O)[C@H](N=C(N)N)[C@@H](O)[C@@H]3N=C(N)N)O[C@@H](C)[C@]2(O)C=O)O[C@@H](CO)[C@H](O)[C@H]1O` [STREPTOMYCIN], the MIC was 5.4 µM (≈ 3.14 µg/mL) in assay [2]; 2.1 µM (≈ 1.22 µg/mL) in assay [4]; 7.4 µM (≈ 4.3 µg/mL) in [5]; 5 µM (≈ 2.91 µg/mL) in [8]; 4.2 µM (≈ 2.44 µg/mL) in [16]; 4 µM (≈ 2.33 µg/mL) in [17]. In addition, the MIC came to 2.9 µM (≈ 1.69 µg/mL) in [20], 8.6 µM (≈ 5 µg/mL) in assay [21] and 2.1 µM (≈ 1.22 µg/mL) in assay [27].
